Assay results gathered from unrelated publications.
Target: LIM domain kinase 2 (LIMK2, Homo sapiens, UniProt P53671)

Compound	test	setting	quantity	result
CC(C)(C)c1nc(-c2cccc(NS(=O)(=O)c3c(F)cccc3F)c2F)c(-c2ccnc(N)n2)s1	enzyme activity, inhibitor, radiometric	1 µM	remaining activity	87%
COc1cc(Cl)c(C(=O)N[C@@H](CN[C@H]2CC[C@@H](N)CC2)Cc2ccc(C#N)cc2)cc1-c1ccc(CN[C@H](C)c2ccc(C)cc2)o1	enzyme activity, inhibitor	1 µM	remaining activity	101%
O=C(N[C@H]1CCCCC/C=C\C2C[C@@]2(C(=O)O)NC(=O)[C@@H]2C[C@@H](Oc3ccncc3)CN2C1=O)OC1CCCC1 (stereo partly drawn)	binding, competition with immobilised ligand	1 µM	remaining binding	93%
CC(C)(C)c1nc2c(s1)c1nc(N)ncc1c1ccc(NS(=O)(=O)c3c(F)cccc3F)c(F)c12	enzyme activity, inhibitor, radiometric	1 µM	remaining activity	92%
CCOc1cc(-c2nncn2C)ccc1Nc1ncc2cc(C)nc(NCC(C)(C)C)c2n1	cell-free assay, TR-FRET	1 µM	inhibition	≤ 15%
Nc1ncnc2occ(-c3ccc(NC(=O)Nc4cc(C(F)(F)F)ccc4F)cc3)c12	cell-free assay, inhibitor	20 µM	remaining signal	8.8%
Cc1ccc(C(=O)Nc2ccc(CN3CCN(C)CC3)c(C(F)(F)F)c2)cc1C#Cc1cnc2cccnn12	enzyme activity, inhibitor	23.5 nM	remaining activity	100%
O=C(NCc1ncc(C(F)(F)F)cc1Cl)c1ccc2c(c1)C1(CCS(=O)(=O)CC1)[C@@H](C1CC1)N2S(=O)(=O)c1ccc(F)cc1	cell-free assay, competition with immobilised ligand	1 µM	remaining binding	94%
Cc1sc(C(=O)NC2COC2)cc1-n1cc(NC(=O)Nc2c(F)cccc2Cl)cn1	enzyme activity, inhibitor	10 µM	remaining activity	113%
c1cnn2ncc(-c3ccnc(N4CCC45COC5)n3)c2c1	binding	1 µM	remaining binding	82%
O=C(Nc1cnn(-c2csc(C(=O)NC3COC3)c2)c1)Nc1ccccc1Cl	enzyme activity, inhibitor	5 µM	remaining activity	96.8%
CN1CC(Oc2cnc(C#N)cc2-c2ccn3nc(NC(=O)C4CC4)cc3c2)C1	enzyme activity, inhibitor	1 µM	inhibition	5%
